Experimental data: ChEMBL document CHEMBL3124838, “Discovery of 6-aryl-azabenzimidazoles that inhibit the TBK1/IKK-ε kinases” (Bioorg Med Chem Lett, 2014)

How the values were obtained:
[1] = molecular target: T1, Interleukin-1 receptor-associated kinase 4 (Homo sapiens) (UniProt Q9NWZ3); assay: Inhibition of human IRAK4 assessed as residual activity at 1 uM relative to control
T1 sequence (whole entry): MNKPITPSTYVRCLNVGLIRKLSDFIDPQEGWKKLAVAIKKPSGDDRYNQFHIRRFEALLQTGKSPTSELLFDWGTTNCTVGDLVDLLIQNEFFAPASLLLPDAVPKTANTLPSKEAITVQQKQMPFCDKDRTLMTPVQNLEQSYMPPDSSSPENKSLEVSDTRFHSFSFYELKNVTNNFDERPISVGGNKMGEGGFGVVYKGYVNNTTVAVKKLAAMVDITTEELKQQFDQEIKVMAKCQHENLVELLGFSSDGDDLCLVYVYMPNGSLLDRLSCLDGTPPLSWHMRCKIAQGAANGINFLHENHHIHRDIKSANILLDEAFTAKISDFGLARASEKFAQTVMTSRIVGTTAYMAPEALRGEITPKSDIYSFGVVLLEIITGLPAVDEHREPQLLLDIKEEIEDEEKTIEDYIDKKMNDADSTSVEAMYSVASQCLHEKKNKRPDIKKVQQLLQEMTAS

[2] = molecular target: Calcium/calmodulin-dependent protein kinase type 1 (Homo sapiens) (UniProt Q14012); assay: Inhibition of human CaMK1 assessed as residual activity at 1 uM relative to control
Chain of Calcium/calmodulin-dependent protein kinase type 1 (Homo sapiens) (Q14012 whole entry, looked up): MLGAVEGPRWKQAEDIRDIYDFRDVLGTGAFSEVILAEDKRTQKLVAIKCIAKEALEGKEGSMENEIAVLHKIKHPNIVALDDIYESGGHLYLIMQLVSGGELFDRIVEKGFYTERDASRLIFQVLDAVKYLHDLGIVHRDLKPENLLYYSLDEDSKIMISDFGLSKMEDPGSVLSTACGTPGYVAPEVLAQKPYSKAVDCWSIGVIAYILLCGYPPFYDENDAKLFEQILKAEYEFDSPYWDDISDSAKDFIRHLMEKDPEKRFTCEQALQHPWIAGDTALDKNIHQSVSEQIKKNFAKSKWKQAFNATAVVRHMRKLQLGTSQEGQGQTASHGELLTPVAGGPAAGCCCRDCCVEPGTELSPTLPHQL

[3] = molecular target: Mitogen-activated protein kinase kinase kinase 9 (Homo sapiens) (UniProt P80192); assay: Inhibition of human MLK1 assessed as residual activity at 1 uM relative to control
Chain of Mitogen-activated protein kinase kinase kinase 9 (Homo sapiens) (P80192 whole entry, looked up): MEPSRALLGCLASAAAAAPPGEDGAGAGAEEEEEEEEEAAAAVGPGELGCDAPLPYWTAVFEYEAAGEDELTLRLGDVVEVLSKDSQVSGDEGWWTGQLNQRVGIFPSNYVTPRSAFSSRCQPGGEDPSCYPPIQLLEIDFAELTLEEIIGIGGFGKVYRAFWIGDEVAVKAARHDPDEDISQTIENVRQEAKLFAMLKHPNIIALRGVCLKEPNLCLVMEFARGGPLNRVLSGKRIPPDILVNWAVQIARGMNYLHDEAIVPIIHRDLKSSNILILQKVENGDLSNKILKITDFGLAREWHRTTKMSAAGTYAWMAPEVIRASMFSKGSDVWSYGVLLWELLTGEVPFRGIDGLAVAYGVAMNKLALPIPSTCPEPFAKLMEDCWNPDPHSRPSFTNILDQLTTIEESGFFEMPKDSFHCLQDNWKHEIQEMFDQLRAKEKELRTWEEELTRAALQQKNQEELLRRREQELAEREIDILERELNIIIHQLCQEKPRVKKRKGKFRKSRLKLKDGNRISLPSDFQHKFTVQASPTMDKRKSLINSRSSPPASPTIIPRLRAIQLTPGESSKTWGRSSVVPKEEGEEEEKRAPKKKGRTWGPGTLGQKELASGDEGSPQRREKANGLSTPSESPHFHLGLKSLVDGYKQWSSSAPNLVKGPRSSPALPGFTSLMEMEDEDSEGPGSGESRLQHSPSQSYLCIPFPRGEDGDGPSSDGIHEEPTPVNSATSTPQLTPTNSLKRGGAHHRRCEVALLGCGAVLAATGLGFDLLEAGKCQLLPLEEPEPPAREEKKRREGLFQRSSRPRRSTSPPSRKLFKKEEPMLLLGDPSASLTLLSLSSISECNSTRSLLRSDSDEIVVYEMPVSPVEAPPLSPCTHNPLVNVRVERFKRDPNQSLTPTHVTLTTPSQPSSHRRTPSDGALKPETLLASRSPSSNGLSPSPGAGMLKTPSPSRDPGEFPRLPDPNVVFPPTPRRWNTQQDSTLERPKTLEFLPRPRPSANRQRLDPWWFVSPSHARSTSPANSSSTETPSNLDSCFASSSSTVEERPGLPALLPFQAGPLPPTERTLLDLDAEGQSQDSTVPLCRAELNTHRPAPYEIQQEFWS

[4] = molecular target: Protein-tyrosine kinase 6 (Homo sapiens) (UniProt Q13882); assay: Inhibition of human BRK assessed as residual activity at 1 uM relative to control
Chain of Protein-tyrosine kinase 6 (Homo sapiens) (Q13882 whole entry, looked up): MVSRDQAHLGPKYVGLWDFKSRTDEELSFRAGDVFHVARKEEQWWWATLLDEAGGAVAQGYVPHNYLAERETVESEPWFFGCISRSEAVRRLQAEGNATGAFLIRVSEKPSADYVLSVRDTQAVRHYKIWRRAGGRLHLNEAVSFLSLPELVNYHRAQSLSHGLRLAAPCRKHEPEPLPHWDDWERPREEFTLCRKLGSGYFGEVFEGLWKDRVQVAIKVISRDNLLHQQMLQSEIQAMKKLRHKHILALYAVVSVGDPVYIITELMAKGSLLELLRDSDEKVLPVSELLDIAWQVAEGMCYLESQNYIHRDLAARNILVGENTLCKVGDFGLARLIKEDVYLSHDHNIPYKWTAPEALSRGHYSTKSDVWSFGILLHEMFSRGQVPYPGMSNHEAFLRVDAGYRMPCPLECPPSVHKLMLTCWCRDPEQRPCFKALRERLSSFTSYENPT

[5] = molecular target: Serine/threonine-protein kinase MARK1 (Homo sapiens) (UniProt Q9P0L2); assay: Inhibition of human MARK1 assessed as residual activity at 1 uM relative to control
Chain of Serine/threonine-protein kinase MARK1 (Homo sapiens) (Q9P0L2 whole entry, looked up): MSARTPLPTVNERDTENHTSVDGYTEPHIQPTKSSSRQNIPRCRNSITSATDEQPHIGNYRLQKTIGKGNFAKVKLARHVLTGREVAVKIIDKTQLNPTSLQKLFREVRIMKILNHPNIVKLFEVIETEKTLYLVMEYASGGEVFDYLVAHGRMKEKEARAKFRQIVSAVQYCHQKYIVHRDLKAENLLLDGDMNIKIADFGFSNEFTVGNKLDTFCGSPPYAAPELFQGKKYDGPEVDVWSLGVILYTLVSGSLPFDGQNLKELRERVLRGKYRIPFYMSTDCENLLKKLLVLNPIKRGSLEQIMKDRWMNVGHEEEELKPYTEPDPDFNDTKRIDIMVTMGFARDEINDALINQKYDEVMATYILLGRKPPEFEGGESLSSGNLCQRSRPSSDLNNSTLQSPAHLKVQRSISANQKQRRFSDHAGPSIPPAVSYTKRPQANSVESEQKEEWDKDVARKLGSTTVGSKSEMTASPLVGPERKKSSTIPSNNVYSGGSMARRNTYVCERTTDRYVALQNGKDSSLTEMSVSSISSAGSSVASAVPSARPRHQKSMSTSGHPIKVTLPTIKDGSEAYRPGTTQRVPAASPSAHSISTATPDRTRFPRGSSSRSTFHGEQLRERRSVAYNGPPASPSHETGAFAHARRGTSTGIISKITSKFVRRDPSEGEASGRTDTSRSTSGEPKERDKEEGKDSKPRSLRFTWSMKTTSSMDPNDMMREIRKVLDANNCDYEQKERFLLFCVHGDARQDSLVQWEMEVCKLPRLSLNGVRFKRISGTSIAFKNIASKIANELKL

[6] = molecular target: Tyrosine-protein kinase Fyn (Homo sapiens) (UniProt P06241); assay: Inhibition of human FYN assessed as residual activity at 1 uM relative to control
[7] = molecular target: T2, Inhibitor of nuclear factor kappa-B kinase subunit epsilon (Homo sapiens, UniProt Q14164); assay: Inhibition of IKK-epsilon (unknown origin) using 5FAM-AKELDQGSLCTpSFVGTLQ-NH2 as substrate by microfluidic mobility shift assay
T2 sequence (Q14164 whole entry): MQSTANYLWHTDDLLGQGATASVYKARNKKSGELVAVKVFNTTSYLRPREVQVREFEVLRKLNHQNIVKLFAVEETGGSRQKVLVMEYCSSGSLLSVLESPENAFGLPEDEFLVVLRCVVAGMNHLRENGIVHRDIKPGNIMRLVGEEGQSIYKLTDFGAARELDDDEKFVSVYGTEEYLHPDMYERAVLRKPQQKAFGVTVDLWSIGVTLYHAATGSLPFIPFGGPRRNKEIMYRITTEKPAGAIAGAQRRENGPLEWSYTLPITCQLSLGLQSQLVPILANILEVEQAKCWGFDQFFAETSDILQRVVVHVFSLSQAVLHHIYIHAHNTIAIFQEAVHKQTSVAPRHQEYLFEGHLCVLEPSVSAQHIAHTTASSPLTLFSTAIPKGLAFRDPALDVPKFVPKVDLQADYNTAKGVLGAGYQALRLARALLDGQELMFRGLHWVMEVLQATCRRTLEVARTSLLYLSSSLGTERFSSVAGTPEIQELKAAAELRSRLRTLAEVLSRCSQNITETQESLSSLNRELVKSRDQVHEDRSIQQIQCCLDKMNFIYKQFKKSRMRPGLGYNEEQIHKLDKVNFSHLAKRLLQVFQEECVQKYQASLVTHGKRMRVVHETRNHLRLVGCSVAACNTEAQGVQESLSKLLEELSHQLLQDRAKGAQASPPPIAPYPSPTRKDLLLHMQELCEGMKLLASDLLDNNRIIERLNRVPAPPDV
Method in brief: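 Recombinant IKK-ε (4 nM) in HEPES buffer with 1.5 µM 5FAM-labelled peptide substrate, ATP at its K_M, and 10 mM MgCl2. The 10-point titration used half-log serial dilutions. Reactions ran at room temperature for a set time, were quenched with EDTA-containing HEPES, and were read by microfluidic mobility shift. Percent inhibition came from the ratio of phosphorylated to total peptide.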

[8] = molecular target: T3, Eukaryotic elongation factor 2 kinase (Homo sapiens) (UniProt O00418); assay: Inhibition of human eEF-2K assessed as residual activity at 1 uM relative to control
T3 sequence (whole entry): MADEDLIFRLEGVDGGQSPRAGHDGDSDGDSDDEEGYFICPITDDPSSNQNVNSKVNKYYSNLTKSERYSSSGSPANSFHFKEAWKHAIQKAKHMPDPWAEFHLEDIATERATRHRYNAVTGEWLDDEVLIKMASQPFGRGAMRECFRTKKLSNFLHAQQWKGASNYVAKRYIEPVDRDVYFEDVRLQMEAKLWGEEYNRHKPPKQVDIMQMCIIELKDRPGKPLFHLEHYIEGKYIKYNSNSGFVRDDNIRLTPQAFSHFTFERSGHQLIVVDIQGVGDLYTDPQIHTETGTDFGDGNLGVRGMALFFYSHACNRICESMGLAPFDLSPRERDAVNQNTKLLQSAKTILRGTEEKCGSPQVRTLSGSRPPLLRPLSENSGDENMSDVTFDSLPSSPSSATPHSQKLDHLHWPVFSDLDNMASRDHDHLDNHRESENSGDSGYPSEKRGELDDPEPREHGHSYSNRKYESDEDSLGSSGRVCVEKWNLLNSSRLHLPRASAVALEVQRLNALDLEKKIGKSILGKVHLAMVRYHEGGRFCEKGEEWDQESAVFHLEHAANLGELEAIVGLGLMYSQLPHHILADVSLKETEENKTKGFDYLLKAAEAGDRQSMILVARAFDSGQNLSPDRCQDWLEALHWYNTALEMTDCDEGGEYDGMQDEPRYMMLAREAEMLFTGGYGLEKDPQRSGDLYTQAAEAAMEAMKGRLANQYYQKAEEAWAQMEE

[9] = molecular target: Mitogen-activated protein kinase 14 (Homo sapiens) (UniProt Q16539); assay: Inhibition of human SAPK2alpha assessed as residual activity at 1 uM relative to control
Chain of Mitogen-activated protein kinase 14 (Homo sapiens) (Q16539 whole entry): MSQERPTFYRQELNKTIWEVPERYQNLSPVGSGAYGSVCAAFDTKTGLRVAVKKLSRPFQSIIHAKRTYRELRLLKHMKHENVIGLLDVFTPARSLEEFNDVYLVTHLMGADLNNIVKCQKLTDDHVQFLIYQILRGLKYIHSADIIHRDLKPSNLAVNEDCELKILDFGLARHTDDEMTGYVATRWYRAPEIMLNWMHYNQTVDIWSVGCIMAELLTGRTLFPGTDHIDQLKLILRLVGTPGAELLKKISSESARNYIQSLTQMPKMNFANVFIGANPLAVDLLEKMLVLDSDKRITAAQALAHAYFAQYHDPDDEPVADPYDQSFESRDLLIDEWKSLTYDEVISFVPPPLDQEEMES

[10] = molecular target: Dual specificity mitogen-activated protein kinase kinase 1 (Homo sapiens) (UniProt Q02750); assay: Inhibition of human MEK1 assessed as residual activity at 1 uM relative to control
[11] = molecular target: 3-phosphoinositide-dependent protein kinase 1 (Homo sapiens) (UniProt O15530); assay: Inhibition of human PDK1 assessed as residual activity at 1 uM relative to control
Chain of 3-phosphoinositide-dependent protein kinase 1 (Homo sapiens) (O15530 whole entry, looked up): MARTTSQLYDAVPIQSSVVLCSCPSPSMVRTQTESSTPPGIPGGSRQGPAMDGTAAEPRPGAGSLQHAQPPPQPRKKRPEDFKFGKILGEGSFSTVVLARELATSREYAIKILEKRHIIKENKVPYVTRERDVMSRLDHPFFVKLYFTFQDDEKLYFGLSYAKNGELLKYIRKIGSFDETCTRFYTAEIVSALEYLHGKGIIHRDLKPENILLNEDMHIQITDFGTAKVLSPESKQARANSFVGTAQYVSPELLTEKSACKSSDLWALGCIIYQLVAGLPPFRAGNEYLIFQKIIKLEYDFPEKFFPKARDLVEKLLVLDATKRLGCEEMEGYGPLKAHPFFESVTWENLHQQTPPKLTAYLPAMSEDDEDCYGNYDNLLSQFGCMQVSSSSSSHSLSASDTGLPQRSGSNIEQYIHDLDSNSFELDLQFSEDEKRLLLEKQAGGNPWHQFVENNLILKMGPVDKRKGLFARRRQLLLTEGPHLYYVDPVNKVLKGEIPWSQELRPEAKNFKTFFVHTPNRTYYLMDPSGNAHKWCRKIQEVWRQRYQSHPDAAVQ

[12] = molecular target: Serine/threonine-protein kinase pim-2 (Homo sapiens) (UniProt Q9P1W9); assay: Inhibition of human PIM-2 assessed as residual activity at 1 uM relative to control
[13] = molecular target: Casein kinase II subunit alpha' (Homo sapiens) (UniProt P19784); assay: Inhibition of human CK2-alpha2 assessed as residual activity at 1 uM relative to control
[14] = molecular target: Insulin receptor (Homo sapiens) (UniProt P06213); assay: Inhibition of human IR assessed as residual activity at 1 uM relative to control
Chain of Insulin receptor (Homo sapiens) (P06213 28-758 limits assumed): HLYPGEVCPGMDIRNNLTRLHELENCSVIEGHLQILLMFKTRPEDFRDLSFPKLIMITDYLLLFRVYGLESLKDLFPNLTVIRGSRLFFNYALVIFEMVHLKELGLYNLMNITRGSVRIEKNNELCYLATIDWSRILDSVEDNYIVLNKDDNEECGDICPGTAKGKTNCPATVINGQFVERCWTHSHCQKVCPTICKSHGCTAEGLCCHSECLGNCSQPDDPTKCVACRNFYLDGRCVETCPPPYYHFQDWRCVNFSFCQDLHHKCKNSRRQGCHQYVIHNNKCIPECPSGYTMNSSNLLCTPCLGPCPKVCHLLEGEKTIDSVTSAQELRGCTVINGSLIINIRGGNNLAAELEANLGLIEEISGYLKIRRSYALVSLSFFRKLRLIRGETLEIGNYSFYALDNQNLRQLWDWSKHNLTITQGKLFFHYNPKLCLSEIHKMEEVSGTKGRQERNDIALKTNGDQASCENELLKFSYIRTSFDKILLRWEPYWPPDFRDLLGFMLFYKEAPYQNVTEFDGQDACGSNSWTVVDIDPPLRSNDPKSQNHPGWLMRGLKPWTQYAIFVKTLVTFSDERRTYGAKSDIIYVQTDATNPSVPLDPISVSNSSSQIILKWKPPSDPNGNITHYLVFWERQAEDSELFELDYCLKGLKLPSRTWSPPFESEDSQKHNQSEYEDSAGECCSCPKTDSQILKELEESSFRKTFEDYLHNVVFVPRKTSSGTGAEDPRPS
Chain of Insulin receptor (Homo sapiens) (P06213 763-1382 limits assumed): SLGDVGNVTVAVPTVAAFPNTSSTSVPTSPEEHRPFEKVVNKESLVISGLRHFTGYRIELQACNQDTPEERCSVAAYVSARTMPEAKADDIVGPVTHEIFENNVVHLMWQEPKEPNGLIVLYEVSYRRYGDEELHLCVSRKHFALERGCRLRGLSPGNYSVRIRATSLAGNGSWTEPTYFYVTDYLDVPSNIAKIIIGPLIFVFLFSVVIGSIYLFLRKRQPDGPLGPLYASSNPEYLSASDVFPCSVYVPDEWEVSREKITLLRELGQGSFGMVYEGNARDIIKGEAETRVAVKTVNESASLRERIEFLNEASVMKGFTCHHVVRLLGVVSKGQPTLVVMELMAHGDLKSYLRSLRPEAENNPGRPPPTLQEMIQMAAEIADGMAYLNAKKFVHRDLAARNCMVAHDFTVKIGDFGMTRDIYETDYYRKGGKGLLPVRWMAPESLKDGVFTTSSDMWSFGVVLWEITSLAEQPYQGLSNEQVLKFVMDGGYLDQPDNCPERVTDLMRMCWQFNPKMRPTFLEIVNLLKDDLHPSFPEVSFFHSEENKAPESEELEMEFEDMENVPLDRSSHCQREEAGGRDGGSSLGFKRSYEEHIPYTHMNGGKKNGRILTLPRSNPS

Row | Activity [1] [%] | Activity [2] [%] | Activity [3] [%] | Activity [4] [%] | Activity [5] [%] | Activity [6] [%] | IC50 [7] [nM] | Activity [8] [%] | Activity [9] [%] | Activity [10] [%] | Activity [11] [%] | Activity [12] [%] | Activity [13] [%] | Activity [14] [%] | SMILES
1 | 75 | 102 | 30 | 110 | 48 | 34 | 273 | 102 | 107 | 86 | 91 | 90 | 91 | 102 | COc1ccc(-c2nc3cc(-c4csc(C(=O)NCC(C)C)c4)cnc3[nH]2)cc1
2 | 81 | 83 | 23 | 112 | 61 | 33 | 1750 | 101 | 111 | 90 | 80 | 94 | 59 | 80 | COc1ccc(-c2nc3cc(-c4csc(C(=O)NCCC(C)C)c4)cnc3[nH]2)cc1
3 | 81 | 97 | 37 | 102 | 58 | 67 | 497 | 91 | 93 | 89 | 85 | 93 | 74 | 92 | COc1ccc(-c2nc3cc(-c4csc(C(=O)NCC(C)(C)C)c4)cnc3[nH]2)cc1
